# Experiments:
# Mycobacterium kansasii [1] = assay: Antimycobacterial activity against Mycobacterium kansasii 235/80 after 21 days; format: functional; conditions: 235/80, 504 h
# Outline: (§1)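 Micromethod MIC in Sula semisynthetic medium, with compounds added as DMSO solutions at […]. Incubation at 37 °C. Inocula: M. kansasii 235/80 at dilution 10⁻⁴, clinical isolate 6509/96 at 10⁻⁵.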
# Staphylococcus aureus [2] = assay: Antibacterial activity against Staphylococcus aureus CCM 4516/08 after 48 hrs by broth microdilution method; format: functional; conditions: CCM 4516/08, 48 h
# Outline: (§2)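 Broth microdilution modified from standard M07-A07 in Mueller-Hinton broth at pH 7.4 (±0.2). Compounds were dissolved in DMSO. Inoculum in sterile water was adjusted to 0.5 McFarland (1.5 × 10⁸ CFU/mL). MIC was taken as IC₉₀, i.e. ≥90% growth reduction versus control, read visually and spectrophotometrically at 540 nm.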
# Nakaseomyces glabratus = assay: Antifungal activity against Candida glabrata 20/I after 24 hrs by broth microdilution method; format: functional
# Outline: (§3)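 Microdilution broth per CLSI M27-A3 (yeasts) or M38-A2 (moulds) in RPMI 1640 with glutamine, buffered to pH 7.0 with 0.165 mol MOPS. Compounds were in DMSO. Final inoculum was 5 × 10³ ± 0.2 CFU/mL. Other conditions matched the antibacterial assay, with MIC as IC₉₀ read visually and at 540 nm. Determined twice, in duplicate.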
# Mycobacterium kansasii [3] = assay: Antimycobacterial activity against Mycobacterium kansasii 6509/96 after 21 days; format: functional; conditions: 6509/96, 504 h; outline: as §1
# [4] = system: Mycobacterium tuberculosis; assay: Antimycobacterial activity against Mycobacterium tuberculosis H37Rv 331/88 after 14 days; format: functional; conditions: H37Rv 331/88, 336 h
# Klebsiella pneumoniae [5] = assay: Antibacterial activity against Klebsiella pneumoniae D 11750/08 after 24 hrs by broth microdilution method; format: functional; conditions: D 11750/08, 24 h; outline: as §2
# Staphylococcus aureus [6] = assay: Antibacterial activity against methicillin-resistant Staphylococcus aureus H 5996/08 after 24 hrs by broth microdilution method; format: functional; conditions: H 5996/08, 24 h
# Outline: (§4)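 Microdilution broth method modified from M07-A07, in Mueller-Hinton broth at pH 7.4 (±0.2). Compounds were dissolved in DMSO. Inoculum was made in sterile water to 0.5 McFarland (1.5 × 10⁸ CFU/mL). MIC was taken as IC₉₀, meaning ≥90% growth reduction versus the drug-free control. Growth was read visually and by absorbance at 540 nm.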
# Mycobacterium kansasii [7] = assay: Antimycobacterial activity against Mycobacterium kansasii 235/80 after 14 days; format: functional; conditions: 235/80, 336 h; outline: as §1
# [8] = system: Staphylococcus epidermidis; assay: Antibacterial activity against methicillin-resistant Staphylococcus epidermidis H 6966/08 after 24 hrs by broth microdilution method; format: functional; conditions: H 6966/08, 24 h; outline: as §4
# Mycobacterium avium [9] = assay: Antimycobacterial activity against isoniazid-, rifampicin-, ofloxacin-, ethambutol-resistant Mycobacterium avium 330/88 after 21 days; format: functional; conditions: 330/88, 504 h
# Outline: (§5)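 Micromethod in Sula semisynthetic medium, with compounds added as DMSO solutions over a two-fold series from 1000 down to 1. Inoculum for M. avium 330/88 was a 10⁻⁵ dilution. Plates were incubated at 37 °C and MIC was read after 14 and 21 days.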
# [10] = system: Mycobacterium tuberculosis; assay: Antimycobacterial activity against Mycobacterium tuberculosis H37Rv 331/88 after 21 days; format: functional; conditions: H37Rv 331/88, 504 h; outline: as §5
# Staphylococcus aureus [11] = assay: Antibacterial activity against Staphylococcus aureus CCM 4516/08 after 24 hrs by broth microdilution method; format: functional; conditions: CCM 4516/08, 24 h; outline: as §4
# Trichosporon asahii = assay: Antifungal activity against Trichosporon asahii 1188 after 24 hrs by broth microdilution method; format: functional; conditions: Trichosporon asahii, 1188, 24 h; outline: as §3
# Escherichia coli = assay: Antibacterial activity against Escherichia coli CCM 4517 after 24 hrs by broth microdilution method; format: functional; conditions: CCM 4517, 24 h; outline: as §2
# Mycobacterium kansasii [12] = assay: Antimycobacterial activity against Mycobacterium kansasii 6509/96 after 7 days; format: functional; conditions: 6509/96, 168 h; outline: as §1
# Pseudomonas aeruginosa = assay: Antibacterial activity against Pseudomonas aeruginosa CCM 1961 after 24 hrs by broth microdilution method; format: functional; conditions: CCM 1961, 24 h; outline: as §2
# Staphylococcus aureus [13] = assay: Antibacterial activity against methicillin-resistant Staphylococcus aureus H 5996/08 after 48 hrs by broth microdilution method; format: functional; conditions: H 5996/08, 48 h; outline: as §4
# Mycobacterium kansasii [14] = assay: Antimycobacterial activity against Mycobacterium kansasii 235/80 after 7 days; format: functional; conditions: 235/80, 168 h; outline: as §1
# [15] = system: Staphylococcus epidermidis; assay: Antibacterial activity against methicillin-resistant Staphylococcus epidermidis H 6966/08 after 48 hrs by broth microdilution method; format: functional; conditions: H 6966/08, 48 h; outline: as §4
# Mycobacterium avium [16] = assay: Antimycobacterial activity against isoniazid-, rifampicin-, ofloxacin-, ethambutol-resistant Mycobacterium avium 330/88 after 14 days; format: functional; conditions: 330/88, 336 h; outline: as §5
# Klebsiella pneumoniae [17] = assay: Antibacterial activity against ESBL-positive Klebsiella pneumoniae J 14368/08 after 24 hrs by broth microdilution method; format: functional; conditions: J 14368/08, 24 h; outline: as §2
# Mycobacterium kansasii [18] = assay: Antimycobacterial activity against Mycobacterium kansasii 6509/96 after 14 days; format: functional; conditions: 6509/96, 336 h; outline: as §1
# [19] = system: Trichophyton mentagrophytes; assay: Antifungal activity against Trichophyton mentagrophytes 445 after 24 hrs by broth microdilution method; format: functional; conditions: Trichophyton mentagrophytes, 445, 24 h
# Pichia kudriavzevii = assay: Antifungal activity against Candida krusei E58 after 24 hrs by broth microdilution method; format: functional; conditions: E58, 24 h; outline: as §3
# Lichtheimia corymbifera = assay: Antifungal activity against Absidia corymbifera 272 after 24 hrs by broth microdilution method; format: functional; conditions: Lichtheimia corymbifera, 272, 24 h; outline: as §3
# [20] = Selectivity ratio of IC50 for human HepG2 cell sto MIC100 for Mycobacterium kansasii 235/80; format: functional
# Candida tropicalis = assay: Antifungal activity against Candida tropicalis 156 after 24 hrs by broth microdilution method; format: functional; conditions: Candida tropicalis, 156, 24 h; outline: as §3
# [21] = Selectivity ratio of IC50 for human HepG2 cell sto MIC100 for Mycobacterium kansasii 6509/96; format: functional
# Candida albicans = assay: Antifungal activity against Candida albicans ATCC 44857 after 24 hrs by broth microdilution method; format: functional; conditions: ATCC 44857, 24 h; outline: as §3
# Aspergillus fumigatus = assay: Antifungal activity against Aspergillus fumigatus 231 after 24 hrs by broth microdilution method; format: functional; conditions: Aspergillus fumigatus, 231, 24 h; outline: as §3
# HepG2 = assay: Cytotoxicity against human HepG2 cells after 24 hrs by MTS assay; format: cell-based; conditions: HepG2, 24 h
# Outline: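 Hep G2 human liver cells (passage 3–4), 10 000 per well, in MEM with 1% glutamine, 10% fetal serum and 1% non-essential amino acids. Compounds were added from DMSO at eight increasing concentrations in quadruplicate. Exposure was 24 h at 37 °C in 5% CO₂, then MTS reagent for 1.5 h. Formazan was read at 490 nm and IC₅₀ derived as 50% of control viability.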
# [22] = Selectivity ratio of IC50 for human HepG2 cell sto MIC90 for Staphylococcus aureus CCM 4516/08; format: functional
smiles,measurement,setting,value
O=S(=O)(Nc1ncccn1)c1ccc(/N=C/c2cc(Cl)ccc2O)cc1,MIC,Mycobacterium kansasii [1],32 µM
same,MIC,Staphylococcus aureus [2],250 µM
same,MIC,Nakaseomyces glabratus,125 µM
same,MIC,Mycobacterium kansasii [3],32 µM
same,MIC,[4],125 µM
same,MIC,Klebsiella pneumoniae [5],500 µM
same,MIC,Staphylococcus aureus [6],125 µM
same,MIC,Mycobacterium kansasii [7],16 µM
same,MIC,[8],> 500 µM
same,MIC,Mycobacterium avium [9],125 µM
same,MIC,[10],250 µM
same,MIC,Staphylococcus aureus [11],250 µM
same,MIC,Trichosporon asahii,62.5 µM
same,MIC,Escherichia coli,62.5 µM
same,MIC,Mycobacterium kansasii [12],16 µM
same,MIC,Pseudomonas aeruginosa,≥ 500 µM
same,MIC,Staphylococcus aureus [13],125 µM
same,MIC,Mycobacterium kansasii [14],8 µM
same,MIC,[15],> 500 µM
same,MIC,Mycobacterium avium [16],125 µM
same,MIC,Klebsiella pneumoniae [17],500 µM
same,MIC,Mycobacterium kansasii [18],32 µM
O=S(=O)(Nc1nccs1)c1ccc(/N=C/c2cc(Cl)ccc2O)cc1,MIC,Mycobacterium kansasii [1],4 µM
same,MIC,Staphylococcus aureus [2],31.2 µM
same,MIC,Nakaseomyces glabratus,> 125 µM
same,MIC,[19],> 125 µM
same,MIC,Mycobacterium kansasii [3],2 µM
same,MIC,[4],32 µM
same,MIC,Klebsiella pneumoniae [5],500 µM
same,MIC,Staphylococcus aureus [6],31.2 µM
same,MIC,Pichia kudriavzevii,> 125 µM
same,MIC,Mycobacterium kansasii [7],4 µM
same,MIC,[8],> 500 µM
same,MIC,Lichtheimia corymbifera,> 125 µM
same,MIC,Mycobacterium avium [9],125 µM
same,MIC,[10],62.5 µM
same,Ratio,[20],78.2
same,MIC,Staphylococcus aureus [11],31.2 µM
same,MIC,Candida tropicalis,> 125 µM
same,MIC,Trichosporon asahii,> 125 µM
same,MIC,Escherichia coli,500 µM
same,MIC,Mycobacterium kansasii [12],2 µM
same,MIC,Pseudomonas aeruginosa,≥ 500 µM
same,MIC,Staphylococcus aureus [13],31.2 µM
same,Ratio,[21],78.2
same,MIC,Mycobacterium kansasii [14],2 µM
same,MIC,[15],> 500 µM
same,MIC,Mycobacterium avium [16],62.5 µM
same,MIC,Klebsiella pneumoniae [17],500 µM
same,MIC,Candida albicans,> 125 µM
same,MIC,Mycobacterium kansasii [18],2 µM
same,MIC,Aspergillus fumigatus,> 125 µM
same,IC50,HepG2,313 µM
same,Ratio,[22],10

# Reference: ChEMBL document CHEMBL1955763, “Antimicrobial activity of sulfonamides containing 5-chloro-2-hydroxybenzaldehyde and 5-chloro-2-hydroxybenzoic acid scaffold” (Eur J Med Chem, 2012)
